Legend:
Mus musculus [1] = test: In vivo inhibition of mRNA splicing of human SMN2 exon 7 in FVB.Cg-Tg(SMN2 delta 7 exon)4299Ahmb Tg(SMN2)89Ahmb Smn1tm1Msd/J mouse assessed as median survival time at 3 mg/kg/day, ip administered on postnatal day 3 to day 23 (reference value: 14 days); type: functional
Mus musculus [2] = test: In vivo inhibition of mRNA splicing of human SMN2 exon 7 in FVB.Cg-Tg(SMN2 delta 7 exon)4299Ahmb Tg(SMN2)89Ahmb Smn1tm1Msd/J mouse assessed as median survival time at 20 mg/kg/day, po bid administered on postnatal day 24 (reference value: 14 days); type: functional
Mus musculus [3] = test: In vivo inhibition of mRNA splicing of human SMN2 exon 7 in FVB.Cg-Tg(SMN2 delta 7 exon)4299Ahmb Tg(SMN2)89Ahmb Smn1tm1Msd/J mouse assessed as increase in SMN protein level in spinal cord at 3 mg/kg, ip qd administered on postnatal day 3 to day 9 by HTRF assay relative to control; type: functional; design: scale not given: the % may be the effect or the level left
Procedure, shortened: (§1)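 Homozygous Δ7 SMA mice were dosed IP once daily from PND3 to PND9 with compound or vehicle (100% DMSO solution, 2.5 mL/kg). Brain, spinal cord and quadriceps were homogenized in RIPA buffer with protease inhibitors. SMN was read by HTRF (anti-SMN d2 and Kryptate antibodies, overnight rt, 665/620 nm) and normalized to BCA total protein. Values are % change versus vehicle ±SD; 5-11 mice per group.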

Mus musculus [4] = test: In vivo inhibition of mRNA splicing of human SMN2 exon 7 in FVB.Cg-Tg(SMN2 delta 7 exon)4299Ahmb Tg(SMN2)89Ahmb Smn1tm1Msd/J mouse assessed as increase in SMN protein level in quadriceps at 3 mg/kg, ip qd administered on postnatal day 3 to day 9 by HTRF assay relative to control; type: functional; design: scale not given: the % may be the effect or the level left; procedure, shortened: as §1
Homo sapiens [5] = species on record: Homo sapiens; test: Inhibition of mRNA splicing of SMN2 exon 7 in GM03813 fibroblasts derived from SMA patient assessed as compound concentration required to increase SMN protein level by 1.5 times after 24 hrs by HTRF assay
Mus musculus [6] = test: In vivo inhibition of mRNA splicing of human SMN2 exon 7 in FVB.Cg-Tg(SMN2 delta 7 exon)4299Ahmb Tg(SMN2)89Ahmb Smn1tm1Msd/J mouse assessed as increase in SMN protein level in brain at 1 mg/kg, ip qd administered on postnatal day 3 to day 9 by HTRF assay relative to control; type: functional; design: scale not given: the % may be the effect or the level left; procedure, shortened: as §1
Mus musculus [7] = test: In vivo inhibition of mRNA splicing of human SMN2 exon 7 in FVB.Cg-Tg(SMN2 delta 7 exon)4299Ahmb Tg(SMN2)89Ahmb Smn1tm1Msd/J mouse assessed as median survival time at 6 mg/kg/day, po bid administered on postnatal day 24 (reference value: 14 days); type: functional
Mus musculus [8] = test: In vivo inhibition of mRNA splicing of human SMN2 exon 7 in FVB.Cg-Tg(SMN2 delta 7 exon)4299Ahmb Tg(SMN2)89Ahmb Smn1tm1Msd/J mouse assessed as increase in SMN protein level in quadriceps at 1 mg/kg, ip qd administered on postnatal day 3 to day 9 by HTRF assay relative to control; type: functional; design: scale not given: the % may be the effect or the level left; procedure, shortened: as §1
Homo sapiens [9] = species on record: Homo sapiens; test: Inhibition of mRNA splicing of human SMN2 exon 7 transfected in HEK293H cells assessed as compound concentration required to increase full-length SMN2 mRNA level by 1.5 times after 24 hrs by RT-qPCR analysis relative to GAPDH; type: cell-based
Procedure, shortened: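 HEK293H cells stably carrying the SMN2 minigene (exon 6 to 5' exon 8 fused to firefly luciferase) were plated and held for 6 h, then treated 24 h in duplicate at varying concentrations (0.5% DMSO). Full-length minigene mRNA and GAPDH were quantified by TaqMan RT-qPCR using actual PCR efficiencies. Results were normalized to GAPDH and DMSO and expressed as fold change versus DMSO.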

Mus musculus [10] = test: In vivo inhibition of mRNA splicing of human SMN2 exon 7 in FVB.Cg-Tg(SMN2 delta 7 exon)4299Ahmb Tg(SMN2)89Ahmb Smn1tm1Msd/J mouse assessed as increase in SMN protein level in spinal cord at 1 mg/kg, ip qd administered on postnatal day 3 to day 9 by HTRF assay relative to control; type: functional; design: scale not given: the % may be the effect or the level left; procedure, shortened: as §1
Mus musculus [11] = test: In vivo inhibition of mRNA splicing of human SMN2 exon 7 in FVB.Cg-Tg(SMN2 delta 7 exon)4299Ahmb Tg(SMN2)89Ahmb Smn1tm1Msd/J mouse assessed as median survival time at 1 mg/kg/day, ip administered on postnatal day 3 to day 23 (reference value: 14 days); type: functional
Mus musculus [12] = test: In vivo inhibition of mRNA splicing of human SMN2 exon 7 in FVB.Cg-Tg(SMN2 delta 7 exon)4299Ahmb Tg(SMN2)89Ahmb Smn1tm1Msd/J mouse assessed as median survival time at 0.1 mg/kg/day, ip administered on postnatal day 3 to day 23 (reference value: 14 days); type: functional
Mus musculus [13] = test: In vivo inhibition of mRNA splicing of human SMN2 exon 7 in FVB.Cg-Tg(SMN2 delta 7 exon)4299Ahmb Tg(SMN2)89Ahmb Smn1tm1Msd/J mouse assessed as median survival time at 0.3 mg/kg/day, ip administered on postnatal day 3 to day 23 (reference value: 14 days); type: functional
Mus musculus [14] = test: In vivo inhibition of mRNA splicing of human SMN2 exon 7 in FVB.Cg-Tg(SMN2 delta 7 exon)4299Ahmb Tg(SMN2)89Ahmb Smn1tm1Msd/J mouse assessed as median survival time at 2 mg/kg/day, po bid administered on postnatal day 24 (reference value: 14 days); type: functional
Mus musculus [15] = test: In vivo inhibition of mRNA splicing of human SMN2 exon 7 in FVB.Cg-Tg(SMN2 delta 7 exon)4299Ahmb Tg(SMN2)89Ahmb Smn1tm1Msd/J mouse assessed as increase in SMN protein level in quadriceps at 0.03 mg/kg, ip qd administered on postnatal day 3 to day 9 by HTRF assay relative to control; type: functional; design: scale not given: the % may be the effect or the level left; procedure, shortened: as §1
Mus musculus [16] = test: In vivo inhibition of mRNA splicing of human SMN2 exon 7 in FVB.Cg-Tg(SMN2 delta 7 exon)4299Ahmb Tg(SMN2)89Ahmb Smn1tm1Msd/J mouse assessed as increase in SMN protein level in brain at 0.03 mg/kg, ip qd administered on postnatal day 3 to day 9 by HTRF assay relative to control; type: functional; design: scale not given: the % may be the effect or the level left; procedure, shortened: as §1
Mus musculus [17] = test: In vivo inhibition of mRNA splicing of human SMN2 exon 7 in FVB.Cg-Tg(SMN2 delta 7 exon)4299Ahmb Tg(SMN2)89Ahmb Smn1tm1Msd/J mouse assessed as increase in SMN protein level in spinal cord at 0.03 mg/kg, ip qd administered on postnatal day 3 to day 9 by HTRF assay relative to control; type: functional; design: scale not given: the % may be the effect or the level left; procedure, shortened: as §1

Structure (SMILES)	MST (Mus musculus [1]) [days]	MST (Mus musculus [2]) [days]	Activity (Mus musculus [3]) [%]	Activity (Mus musculus [4]) [%]	EC1.5 (Homo sapiens [5]) [nM]	Activity (Mus musculus [6]) [%]	MST (Mus musculus [7]) [days]	Activity (Mus musculus [8]) [%]	EC1.5 (Homo sapiens [9]) [nM]	Activity (Mus musculus [10]) [%]	MST (Mus musculus [11]) [days]	MST (Mus musculus [12]) [days]	MST (Mus musculus [13]) [days]	MST (Mus musculus [14]) [days]	Activity (Mus musculus [15]) [%]	Activity (Mus musculus [16]) [%]	Activity (Mus musculus [17]) [%]
Cc1cn2nc(-c3cc(=O)n4cc(N5CCN(C)CC5)ccc4n3)cc2c(C)n1	>190	>190	189	218	160	149	45	129	35	123	45						
Cc1cn2cc(-c3cc4ccc(N5CCN(C)CC5)cc4c(=O)o3)nc2c(C)n1			284	517		345		343		203		>100	>100	>100			
CCN1CCN(c2ccc3cc(-c4cn5cc(C)nc(C)c5n4)c(=O)oc3c2)C[C@@H]1C					44		>150				>150	34	>55	>55	-3	-10	7
